The values that follow come from ChEMBL document CHEMBL4680077, “Differentiation of skeletal osteogenic progenitor cells to osteoblasts with 3,4-diarylbenzopyran based amide derivatives: Novel osteogenic agents” (Eur J Med Chem, 2016).

The source made the active and inactive calls. The rule behind the calls is not given here.

In assay [1] the test system is Calvarial osteoblast. Description: Induction of osteoblast differentiation in mouse calvarial osteoblast assessed as increase in ALP activity using PNPP as substrate at 0.000001 to 1 uM incubated activity for 48 hrs by spectrophotometric analysis relative to control. The format is functional, cell-based. The settings on record: dose lower 1e-06 µM, dose upper 1.0 µM.

For assay [2], the system named is Mus musculus. Description: In vivo osteogenic activity in ovariectomized BALB/c mouse assessed as increase in femur bone volume density administered via oral gavage for 1 month by microCT imaging analysis. The format is functional, organism-based. The settings on record: time 1.0 months. The method, boiled down: (§1)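 Ovariectomized female balb/c mice, 8 weeks old, 10 per group, received 1.0 or 10.0 mg kg-1 once daily by oral gavage (gum acacia vehicle) for 4 weeks, alongside sham and Ovx vehicle groups. Femurs were scanned by microCT. BV/TV, Tb.N and Tb.Sp were derived by the mean intercept length method. Mean ± SE.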

Assay [3] relates to Mus musculus. Description: In vivo osteogenic activity in ovariectomized BALB/c mouse assessed as increase in trabecular number administered via oral gavage for 1 month by microCT imaging analysis. Type of assay: functional, organism-based. The settings on record: time 1.0 months. Summed up: as §1
Assay [4] deals with Mus musculus. Description: In vivo osteogenic activity in ovariectomized BALB/c mouse assessed as decrease in trabecular spacing administered via oral gavage for 1 month by microCT imaging analysis. The format is functional, organism-based. The settings on record: time 1.0 months. Summed up:
as §1

For assay [5], the system named is Calvarial osteoblast. Description: Induction of osteoblast differentiation in mouse calvarial osteoblast assessed as increase in ERbeta expression at 10 nM incubated for 48 hrs by Western blot analysis. Type of assay: functional, cell-based. The method, boiled down:
(§2)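 Calvarial osteoblasts at 60–70% confluence were treated ± compound for 48 h, with 100 pM E2 as positive control. Lysates (30 µg protein) were resolved on 10% SDS-PAGE, transferred to PVDF and probed for ER-α and ER-β with HRP secondaries and ECL detection. Bands were quantified by densitometry normalized to β-actin.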
(In general: In western blotting, separated proteins are transferred to a membrane and probed.)

Assay [6] relates to Calvarial osteoblast. Description: Induction of osteoblast differentiation in mouse calvarial osteoblast assessed as increase in ERalpha expression at 10 nM incubated for 48 hrs by Western blot analysis. Type of assay: functional, cell-based. The method, boiled down:
as §2

On to `CCCCN(C)C(=O)CCCOc1ccc(C2=C(c3ccccc3)C(C)(C)Oc3cc(OC)ccc32)cc1`, for which the result in the assay on Calvarial osteoblast [1] was Active.
As for `C[C@]12CC[C@@H]3c4ccc(O)cc4CC[C@H]3[C@@H]1CC[C@@H]2O`, the result in the assay with Mus musculus [2], in the assay with Mus musculus [3], in the assay on Mus musculus [4] and in the assay with Calvarial osteoblast [5] was Active. Also, the outcome in the assay on Calvarial osteoblast [6] was inactive.
Turning to `COc1ccc2c(c1)OC(C)(C)[C@H](c1ccccc1)[C@H]2c1ccc(OCCCCC(=O)NCc2ccccn2)cc1`, the result with Calvarial osteoblast [1] was Active.
For the compound `COc1ccc2c(c1)OC(C)(C)[C@H](c1ccccc1)[C@H]2c1ccc(OCCCCCC(=O)NCc2ccccn2)cc1`, the outcome with Calvarial osteoblast [1] was Active.
As to `CCCCN(C)C(=O)CCCOc1ccc([C@H]2c3ccc(OC)cc3OC(C)(C)[C@@H]2c2ccccc2)cc1`, in the assay with Calvarial osteoblast [1], the outcome was Active.
